Compound activity (PubChem BioAssay)
CSN inh = inhibitors of human CSN-mediated cullin deneddylation | Q92905 | Purified CSN, SCF-Nedd8-OG deneddylation, fluorescence polarization | inhibition, % at 12.5 µM | 360,000 compounds, 0.38% hits | AID 651999;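 active means pattern-corrected inhibition above about 35%, with an unprinted fluorescence ratio check between 0.5 and 1.5, limit read from the data, passing the limit was not always enough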;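 further: 0% = enzyme with substrate and 100% = substrate without enzyme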
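Assay system: purified human Csn5 enzyme expressed in HEK293T cells; Input: 0.24 nM Csn5 enzyme, final concentration; Reagent: 10 nM SCFSkp2-Nedd8OG; Compound dosing: 12.5 µM single point; Times: reaction 90 min, room temperature; Technique: fluorescence polarization readout.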
Rpn11 inh = Rpn11 (human) deubiquitinase inhibition. 360,000 compounds, 0.59% hits. human 26S proteasome, Ub4-pepOG fluorescence polarization; 20S core pre-blocked with epoxomicin. inhibition, % at 20 µM. O00487;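 active means inhibition at 20 µM, scaled to each plate's controls, above about 33%, limit read from the data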
Neddylation inh = cullin neddylation inhibition; P61081+Q13564; TR-FRET cullin neddylation, biochemical; inhibition, % at 25 µM; 360,000 compounds, 0.58% hits; in the data active means inhibition above about 36%
TPT1 inhibitor = blocks Candida albicans tRNA 2'-phosphotransferase | recombinant caTPT1, FP RNA substrate dephosphorylation | inhibition, % at 5 µM | 300,000 compounds, 0.81% hits | AID 1962;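 active means inhibition above the mean of all tested compounds plus 3 SD, set per screening campaign, cut at about 24% in these data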;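 further: plate controls were DMSO alone for no effect and ferristatin control at 100 nM for full effect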
HNF4A DNA FP = change in binding of human HNF4 alpha to DNA | P41235 | activity change, % at 10 µM | HNF4a-FITC DNA binding, fluorescence polarization, 1 h | 360,000 compounds, 0.3% hits; in the data active means activity change above about 30%, passing the limit was not always enough
Rin1 Abl inh = blocks binding of human Rin1 to Abl; P00519+Q13671; inhibition, % at 7.35 µM; TR-FRET Rin1/Abl binding, biochemical; 360,000 compounds, 0.4% hits; in the data active means inhibition above about 5%, passing the limit was not always enough
Target sequence (P00519 whole entry, looked up): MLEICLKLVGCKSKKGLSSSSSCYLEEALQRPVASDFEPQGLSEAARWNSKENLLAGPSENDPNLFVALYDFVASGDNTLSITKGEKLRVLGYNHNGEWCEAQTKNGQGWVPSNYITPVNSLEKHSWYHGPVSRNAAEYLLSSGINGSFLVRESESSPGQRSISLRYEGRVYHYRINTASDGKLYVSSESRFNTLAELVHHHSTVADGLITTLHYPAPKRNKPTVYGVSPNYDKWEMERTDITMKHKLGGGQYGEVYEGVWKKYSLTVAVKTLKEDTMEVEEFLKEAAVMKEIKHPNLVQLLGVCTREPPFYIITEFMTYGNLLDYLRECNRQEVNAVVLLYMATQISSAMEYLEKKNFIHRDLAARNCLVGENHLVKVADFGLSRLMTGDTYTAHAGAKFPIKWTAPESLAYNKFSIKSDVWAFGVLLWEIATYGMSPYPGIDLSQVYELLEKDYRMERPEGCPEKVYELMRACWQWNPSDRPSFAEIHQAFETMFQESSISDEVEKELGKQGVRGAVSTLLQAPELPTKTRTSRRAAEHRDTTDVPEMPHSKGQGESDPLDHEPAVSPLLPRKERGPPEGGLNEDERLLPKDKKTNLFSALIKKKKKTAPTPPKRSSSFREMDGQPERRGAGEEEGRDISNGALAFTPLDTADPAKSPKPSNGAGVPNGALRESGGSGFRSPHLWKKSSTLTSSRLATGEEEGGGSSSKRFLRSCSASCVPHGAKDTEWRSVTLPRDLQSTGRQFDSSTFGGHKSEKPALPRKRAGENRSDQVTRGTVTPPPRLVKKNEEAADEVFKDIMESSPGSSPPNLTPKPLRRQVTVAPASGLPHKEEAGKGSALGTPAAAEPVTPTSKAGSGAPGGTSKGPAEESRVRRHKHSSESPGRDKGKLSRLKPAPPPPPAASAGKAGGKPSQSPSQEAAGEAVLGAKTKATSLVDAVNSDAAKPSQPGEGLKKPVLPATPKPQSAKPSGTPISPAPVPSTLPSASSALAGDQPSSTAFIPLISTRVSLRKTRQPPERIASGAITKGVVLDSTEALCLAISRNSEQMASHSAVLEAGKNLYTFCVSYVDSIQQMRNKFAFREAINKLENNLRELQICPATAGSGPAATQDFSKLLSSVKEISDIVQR
Target sequence (Q13671 whole entry, looked up): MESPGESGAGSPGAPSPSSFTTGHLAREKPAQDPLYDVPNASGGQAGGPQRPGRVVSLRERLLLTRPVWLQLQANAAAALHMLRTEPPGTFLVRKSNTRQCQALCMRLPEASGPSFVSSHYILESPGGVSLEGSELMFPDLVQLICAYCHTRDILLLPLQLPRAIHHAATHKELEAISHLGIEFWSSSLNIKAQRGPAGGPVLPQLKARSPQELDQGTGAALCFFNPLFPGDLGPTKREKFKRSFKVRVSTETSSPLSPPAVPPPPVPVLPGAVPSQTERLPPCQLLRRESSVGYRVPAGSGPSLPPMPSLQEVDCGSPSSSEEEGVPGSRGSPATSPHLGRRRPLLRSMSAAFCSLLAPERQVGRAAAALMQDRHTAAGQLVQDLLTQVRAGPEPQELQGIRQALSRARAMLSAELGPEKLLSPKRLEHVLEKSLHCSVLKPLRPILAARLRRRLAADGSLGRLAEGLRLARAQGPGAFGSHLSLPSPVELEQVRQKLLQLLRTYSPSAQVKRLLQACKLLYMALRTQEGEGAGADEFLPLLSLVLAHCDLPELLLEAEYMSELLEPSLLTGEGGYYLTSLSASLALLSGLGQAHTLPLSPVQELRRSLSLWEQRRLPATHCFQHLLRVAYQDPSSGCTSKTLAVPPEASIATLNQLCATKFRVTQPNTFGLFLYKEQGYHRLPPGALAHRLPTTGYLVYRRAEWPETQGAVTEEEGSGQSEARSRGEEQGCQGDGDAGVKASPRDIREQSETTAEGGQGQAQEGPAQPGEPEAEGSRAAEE
Neddyl conf = cullin neddylation inhibition, confirmation; shares compounds with Neddylation inh; calls only at 25 µM; AID 652217; TR-FRET cullin neddylation biochemical assay; 1,800 compounds, 13% hits; in the data active means inhibition above about 40%;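 further: neddylation substrate is the cullin 1 ring ligase complex with SKP2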
* hit, by the source's call. An excerpt weighted towards active compounds, which were near 2.4% of everything screened.

What do the screens show for `Cc1ccc(NC(=O)C2CCN(S(=O)(=O)c3ccc4c(c3)NC(=O)C(C)S4)CC2)cc1C` (stereo not drawn)?
CSN inh: -2.5; Rpn11 inh: 15.7; Neddylation inh: 1.6; TPT1 inhibitor: -0.4; HNF4A DNA FP: 1.9; Rin1 Abl inh: -2.3

How did Cn1cc(C(=O)c2ccccc2C(=O)O)cc1C(=O)C(Cl)(Cl)Cl do in these assays?
CSN inh: 43.5*; Rpn11 inh: 0.2; Neddylation inh: -0.5; TPT1 inhibitor: -0.1; HNF4A DNA FP: 1.4; Rin1 Abl inh: 2.1

How did O=C(Nc1nc2ccccc2s1)c1cccc(S(=O)(=O)N2CCc3ccccc32)c1 do in these assays?
CSN inh: -1.4; Rpn11 inh: 6.0; Neddylation inh: -43.0; TPT1 inhibitor: -1.4; HNF4A DNA FP: 5.3; Rin1 Abl inh: 1.7

How did CCCc1cc(=O)n(-c2nc3ccccc3s2)[nH]1 do in these assays?
CSN inh: 6.1; Rpn11 inh: 17.2; Neddylation inh: -3.0; TPT1 inhibitor: -6.0; HNF4A DNA FP: -3.4; Rin1 Abl inh: 3.3

Results for NC(=O)c1cccc(N=Cc2cc(Cl)cc(Cl)c2O)c1 ?
CSN inh: 0.9; Rpn11 inh: 2.4; Neddylation inh: 38.0*; HNF4A DNA FP: -1.7; Rin1 Abl inh: 0.3; Neddyl conf: inactive

Results for COc1ccc(CCNC2CC(=O)N(CCc3ccccc3)C2=O)cc1 (stereo not drawn) ?
CSN inh: -0.5; Rpn11 inh: -2.3; Neddylation inh: 6.1; TPT1 inhibitor: -1.3; HNF4A DNA FP: -4.3; Rin1 Abl inh: 1.6

Results for COc1ccc(O)c(C(=O)c2cc(SCC(=O)O)c3nc4sc5c(c4c(=O)n3c2)CCCC5)c1 ?
CSN inh: 24.5; Rpn11 inh: 10.8; Neddylation inh: -19.5; TPT1 inhibitor: 4.0; HNF4A DNA FP: -26.4; Rin1 Abl inh: -0.6

How did O=C(CCC(=O)c1cccs1)NCC(=O)Nc1ccc(F)c(F)c1F do in these assays?
CSN inh: 3.1; Rpn11 inh: 2.1; Neddylation inh: 7.5; TPT1 inhibitor: 1.4; HNF4A DNA FP: 4.5; Rin1 Abl inh: 2.7

How did O=C(CSc1cccc2cccnc12)Nc1cc(C(=O)O)cc(C(=O)O)c1 do in these assays?
CSN inh: 0.2; Rpn11 inh: 6.0; Neddylation inh: 48.6*; TPT1 inhibitor: -1.0; HNF4A DNA FP: -1.4; Rin1 Abl inh: -0.3; Neddyl conf: active

How did CC1CCN(C(=O)CSc2nc3c(c(=O)n2C)SC(C)C3)CC1 (stereo not drawn) do in these assays?
CSN inh: -1.7; Rpn11 inh: 0.9; Neddylation inh: -3.7; TPT1 inhibitor: -2.5; HNF4A DNA FP: -1.9; Rin1 Abl inh: 0.1

What do the screens show for `CCOC(=O)C1=C(C)N=c2s/c(=C\c3ccc(OC(C)=O)c(OCC)c3)c(=O)n2C1/C=C/c1ccccc1` (stereo not drawn)?
CSN inh: 7.8; Rpn11 inh: 16.4; Neddylation inh: 0.1; TPT1 inhibitor: 16.0; HNF4A DNA FP: 7.6; Rin1 Abl inh: 3.5

How did Cc1ccc2nc(NCCCN3CCOCC3)c(C=NCCCN3CCOCC3)c(=O)n2c1 do in these assays?
CSN inh: -2.4; Rpn11 inh: -2.9; Neddylation inh: 41.9*; HNF4A DNA FP: -2.4; Rin1 Abl inh: -1.6; Neddyl conf: inactive

Results for CCOc1ccc(/C=C/C(=O)N(C)CC(=O)Nc2cccc(F)c2)cc1OCC ?
CSN inh: -3.9; Rpn11 inh: -0.9; Neddylation inh: 30.4; TPT1 inhibitor: -1.9; HNF4A DNA FP: 0.7; Rin1 Abl inh: -3.3

How did O=C(Nc1ccc2nc(-c3cccnc3)[nH]c2c1)C1CCCCC1 do in these assays?
CSN inh: 1.8; Rpn11 inh: -7.0; Neddylation inh: 39.8*; TPT1 inhibitor: -1.2; HNF4A DNA FP: -4.7; Rin1 Abl inh: 0.4; Neddyl conf: inactive

Results for COc1ccc(O)c(C(=O)c2cnn(C(=O)c3cccc(N(C)C)c3)c2)c1 ?
CSN inh: 6.0; Rpn11 inh: 5.9; Neddylation inh: 41.3*; HNF4A DNA FP: -1.9; Rin1 Abl inh: 3.9; Neddyl conf: inactive

How did O=C(O)Cc1sc(Nc2ccccc2)nc1-c1ccc(Cl)cc1 do in these assays?
CSN inh: -5.0; Rpn11 inh: 8.4; Neddylation inh: -3.6; TPT1 inhibitor: -3.1; HNF4A DNA FP: 1.4; Rin1 Abl inh: -0.3

What do the screens show for `O=[N+]([O-])c1ccc(O)c(C(C#Cc2ccccc2)N2CCOCC2)c1` (stereo not drawn)?
CSN inh: -0.1; Rpn11 inh: -11.6; Neddylation inh: -3.2; TPT1 inhibitor: 1.3; HNF4A DNA FP: 1.6; Rin1 Abl inh: -3.9

Results for CC(C)(/C=N/O)N(O)C=C1C=CC(=O)C=C1 ?
CSN inh: -0.2; Rpn11 inh: -9.0; Neddylation inh: -0.9; TPT1 inhibitor: -4.1; HNF4A DNA FP: -3.3; Rin1 Abl inh: -2.4

How did COCCCn1c(=O)/c(=C\c2ccc(OC(F)F)c(OC)c2)s/c1=C(/C#N)C(=O)NCCOC do in these assays?
CSN inh: 56.8*; Neddylation inh: 38.7; TPT1 inhibitor: 13.6; HNF4A DNA FP: 73.6*; Rin1 Abl inh: 0.2

Results for CCSc1nnc(-c2ccc(S(=O)(=O)N3CCCC3)cc2)n1C ?
CSN inh: 2.1; Rpn11 inh: -5.2; Neddylation inh: 45.6*; TPT1 inhibitor: 1.0; HNF4A DNA FP: 2.0; Rin1 Abl inh: 4.0; Neddyl conf: inactive

Results for Oc1c(C=NCc2ccncc2)sc2ccccc12 ?
TPT1 inhibitor: 2.6

How did CCOC(=O)c1cnn2c(C)cc(-c3ccccc3)nc12 do in these assays?
CSN inh: -5.0; Rpn11 inh: 4.9; TPT1 inhibitor: 0.1; HNF4A DNA FP: 52.9*; Rin1 Abl inh: 2.9

How did Cc1ccc(C2(C)NC(=O)N(CC(=O)N(Cc3ccccc3)C(C)(C)C)C2=O)cc1 (stereo not drawn) do in these assays?
CSN inh: 0.6; Rpn11 inh: 9.0; Neddylation inh: -2.4; TPT1 inhibitor: 7.6; HNF4A DNA FP: 4.5; Rin1 Abl inh: 1.2

How did CC1=C(C(=O)Nc2ccccc2)C(c2ccncc2)C(C#N)=C(SCC(=O)Nc2ccccc2)N1 (stereo not drawn) do in these assays?
CSN inh: -0.3; Rpn11 inh: 5.6; Neddylation inh: 2.4; TPT1 inhibitor: 2.8; HNF4A DNA FP: -0.5; Rin1 Abl inh: 7.0

What do the screens show for `COC(=O)c1cccc(CN2C(=O)SC(Nc3ccccc3)C2=O)c1` (stereo not drawn)?
CSN inh: 31.5; Rpn11 inh: 6.6; Neddylation inh: 37.4*; TPT1 inhibitor: 3.4; HNF4A DNA FP: -20.8; Rin1 Abl inh: -8.2; Neddyl conf: inactive
